Laboratory results reported in PMC7115568 (European Journal of Medicinal Chemistry, 2014).
“Also recorded” adds a separate entry of the source.

How the values were obtained:
Tritrichomonas foetus = experiment: In vitro protozoal parasite susceptibility assay; assay type: cell-based; settings: 24 h; for Average % inhibition at 50 μM (Tritrichomonas foetus): T. foetus strain D1, cells counted with hemacytometer; for inhibition at 50 µM: Tritrichomonas foetus, read-out: Average % inhibition at 50 μM (Tritrichomonas foetus)
Summary of the method: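 T. foetus strain D1 was screened in TYM Diamond's medium. Test compound was dissolved in DMSO and diluted into the medium. After 24 h exposure, parasites were counted with a hemacytometer.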

[1] = tested on: human prostate (PC-3) cancer cell line; experiment: In vitro cytotoxic studies; assay type: cell-based; settings: PC-3 cells; for Cytotoxicity % inhibition: 72 h, MTT; for Cytotoxicity against PC-3 cell line (in words): tested at 0.2, 2.0 and 20 μM
Summary of the method: (§1)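 PC-3 cells grown in DMEM with 10% FBS and plated in 96-well format. They were exposed to test compound over 20 μM–0.001 μM for 72 h. MTT was then added (stock 5 mg/ml in PBS) for 4 h. Plates were spun, supernatant removed and formazan dissolved in DMSO with 30 min shaking. A550 was read and percentage inhibition calculated.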

[2] = In vitro cytotoxic studies; assay type: cell-based, human; settings: human, PC-3 prostate cancer cells
Summary of the method: as §1

Compound | Average % inhibition at 50 μM (Tritrichomonas foetus) (Tritrichomonas foetus) [%] | Cytotoxicity % inhibition ([1]; 0.2 μM) [%] | Cytotoxicity % inhibition ([1]; 2 μM) [%] | Cytotoxicity % inhibition ([1]; 20 μM) [%] | inhibition at 50 µM (Tritrichomonas foetus) [%] | cytotoxicity at 72 h, 0.2 µM [2] [%] | cytotoxicity at 72 h, 2 µM [2] [%] | cytotoxicity at 72 h, 20 µM [2] [%] | Cytotoxicity against PC-3 cell line (in words) [1]
5-Methyl-1-(4-pyrrolidin-1-yl-but-2-ynyl)-1H-indole-2,3-dione [Compound 3m] | 31.8 | 6.8 | 10.5 | 2.4 |  |  |  |  | 
O=C1C(=O)N(CC#CCN2CCCCC2)c2ccccc21 [Compound 3a, 1-(4-Piperadin-1-yl-but-2-ynyl)-1H-indole-2,3-dione] | 18.2 | 6.0 | 4.0 | 7.0 |  |  |  |  | 
O=C1C(=O)N(CC#CCN2CCCC2)c2ccccc21 [Compound 3b, 1-(4-Pyrrolidin-1-yl-but-2-ynyl)-1H-indole-2,3-dione] |  |  |  |  | 10.6 | 7 | 7 | 3 | 
O=C1C(=O)N(CC#CCN2CCOCC2)c2ccccc21 [Compound 3c, 1-(4-Morpholin-4-yl-but-2-ynyl)-1H-indole-2,3-dione] |  |  |  |  | 9.1 | 13.4 | 11.6 | 8.7 | 
CCN(CC)CC#CCN1C(=O)C(=O)c2ccccc21 [Compound 3d, 1-(4-Diethylamino-but-2-ynyl)-1H-indole-2,3-dione] |  |  |  |  | 22.7 | 8 | 4.6 | 8 | 
O=C1C(=O)N(CC#CCN2CCCCC2)c2ccc(Cl)cc21 [Compound 3e, 5-Chloro-1-(4-piperidin-1-yl-but-2-ynyl)-1H-indole-2,3-dione] |  |  |  |  | 3 | 11.1 | 10.7 | 18.7 | 
O=C1C(=O)N(CC#CCN2CCCC2)c2ccc(Cl)cc21 [Compound 3f, 5-Chloro-1-(4-pyrrolidin-1-yl-but-2-ynyl)-1H-indole-2,3-dione] |  |  |  |  | 15.2 | 4.6 | 4.3 | 9.6 | 
O=C1C(=O)N(CC#CCN2CCOCC2)c2ccc(Cl)cc21 [Compound 3g, 5-Chloro-1-(4-morpholin-4-yl-but-2-ynyl)-1H-indole-2,3-dione] |  |  |  |  | 22.7 | 0.8 | 4.3 | 3.4 | 
CCN(CC)CC#CCN1C(=O)C(=O)c2cc(Cl)ccc21 [Compound 3h, 5-Chloro-1-(4-diethylamino-but-2-ynyl)-1H-indole-2,3-dione] |  |  |  |  | 42.4 | 4.8 | 5.6 | 6.4 | 
O=C1C(=O)N(CC#CCN2CCCCC2)c2ccc(F)cc21 [Compound 3i, 5-Fluoro-1-(4-piperidin-1-yl-but-2-ynyl)-1H-indole-2,3-dione] |  |  |  |  | 40.9 | -4.7 | -6 | 5.1 | 
O=C1C(=O)N(CC#CCN2CCCC2)c2ccc(F)cc21 [Compound 3j, 5-Fluoro-1-(4-pyrrolidin-1-yl-but-2-ynyl)-1H-indole-2,3-dione] |  |  |  |  | 33.3 | 5 | 4.3 | -2.7 | 
O=C1C(=O)N(CC#CCN2CCOCC2)c2ccc(F)cc21 [Compound 3k, 5-Fluoro-1-(4-morpholin-4-yl-but-2-ynyl)-1H-indole-2,3-dione] |  |  |  |  | 56.1 | 3.8 | 0.7 | 3.2 | 
CCN(CC)CC#CCN1C(=O)C(=O)c2cc(F)ccc21 [Compound 3l, 1-(4-Diethylamino-but-2-ynyl)-5-fluoro-1H-indole-2,3-dione] |  |  |  |  | 18.2 | 11.6 | 14.5 | 7.9 | 
Cc1ccc2c(c1)C(=O)C(=O)N2CC#CCN1CCCC1 [Compound 3n, 5-Methyl-1-(4-pyrrolidin-1-yl-but-2-ynyl)-1H-indole-2,3-dione] |  |  |  |  | 65.2 | 1.9 | 4.7 | 6.1 | 
Cc1ccc2c(c1)C(=O)C(=O)N2CC#CCN1CCOCC1 [Compound 3o, 5-Methyl-1-(4-morpholin-4yl-but-2-ynyl)-1H-indole-2,3-dione] |  |  |  |  | 57.6 | 8 | 7.8 | 3.5 | 
CCN(CC)CC#CCN1C(=O)C(=O)c2cc(C)ccc21 [Compound 3p, 1-(4-Diethylamino-but-2-ynyl)-5-methyl-1H-indole-2,3-dione] |  |  |  |  | 51.5 | 11.5 | 10.2 | 11.2 | 
O=C1C(=O)N(CC#CCN2CCN(CC#CCN3C(=O)C(=O)c4ccccc43)CC2)c2ccccc21 [Compound 5a, Bis-{1-(yl-but-2-ynyl)-1H-indole-2,3-dione} piperazine] | 3.0 | 6.5 | 10.3 | 45.8 |  |  |  |  | cytotoxic
O=C1C(=O)N(CC#CCN2CCN(CC#CCN3C(=O)C(=O)c4cc(Cl)ccc43)CC2)c2ccc(Cl)cc21 [Compound 5b, Bis-{5-chloro-1-(yl-but-2-ynyl)-1H-indole-2,3-dione} piperazine] | 7.6 | 24.4 | 28.9 | 24.8 |  |  |  |  | 
O=C1C(=O)N(CC#CCN2CCN(CC#CCN3C(=O)C(=O)c4cc(F)ccc43)CC2)c2ccc(F)cc21 [Compound 5c, Bis-{5-fluoro-1-(yl-but-2-ynyl)-1H-indole-2,3-dione} piperazine] | 9.1 | −0.6 | −3.6 | 7.4 |  |  |  |  | 
Cc1ccc2c(c1)C(=O)C(=O)N2CC#CCN1CCN(CC#CCN2C(=O)C(=O)c3cc(C)ccc32)CC1 [Compound 5d, Bis-{5-methyl-1-(yl-but-2-ynyl)-1H-indole-2,3-dione} piperazine] | 71.2 | −1.0 | 6.7 | 7.1 |  |  |  |  | 
O=C1C(=O)N(CC#CCN2CCN(c3ccnc4cc(Cl)ccc34)CC2)c2ccccc21 [Compound 7a, 1-{4-[4-(7-Chloro-quinolin-4-yl)-piperazin-1-yl]-but-2-ynyl}-1H-indole-2,3-dione] |  |  |  |  | 98.5 | 9 | 10.1 | -3.2 | no cytotoxicity; also recorded: minimal toxicity
O=C1C(=O)N(CC#CCN2CCN(c3ccnc4cc(Cl)ccc34)CC2)c2ccc(F)cc21 [Compound 7b, 1-{4-[4-(7-Chloro-quinolin-4-yl)-piperazin-1-yl]-but-2-ynyl}-5-fluoro-1H-indole-2,3-dione] |  |  |  |  | 100 | 2.1 | 5 | 3 | no cytotoxicity
O=C1C(=O)N(CC#CCN2CCN(c3ccnc4cc(Cl)ccc34)CC2)c2ccc(Cl)cc21 [Compound 7c, 5-Chloro-1-{4-[4-(7-chloro-quinolin-4-yl)-piperazin-1-yl]-but-2-ynyl}-1H-indole-2,3-dione] |  |  |  |  | 100 | 6.1 | 1.2 | 1.4 | no cytotoxicity; also recorded: minimal toxicity
Cc1ccc2c(c1)C(=O)C(=O)N2CC#CCN1CCN(c2ccnc3cc(Cl)ccc23)CC1 [Compound 7d, 1-{4-[4-(7-Chloro-quinolin-4-yl)-piperazin-1-yl]-but-2-ynyl}-5-methyl-1H-indole-2,3-dione] |  |  |  |  | 59.1 | 1.3 | 8.1 | 8.2 | no cytotoxicity; also recorded: minimal toxicity
O=C1C(=O)N(CC#CCN2CCN(c3ccnc4cc(Cl)ccc34)CC2)c2ccc([N+](=O)[O-])cc21 [Compound 7e, 1-{4-[4-(7-Chloro-quinolin-4-yl)-piperazin-1-yl]-but-2-ynyl}-5-nitro-1H-indole-2,3-dione] |  |  |  |  | 60.6 | 0.5 | 3.2 | 4.8 | 
CS(=O)(=O)N1CCN(Cc2cc3nc(-c4cccc5[nH]ncc45)nc(N4CCOCC4)c3s2)CC1 [GDC-0941, reference compound] |  |  |  |  |  | 30.2 | 56.8 | 72.2 | 
